Experimental data as given in ChEMBL document CHEMBL1125898, “Synthesis and biological activity of 2'-deoxy-4'-thio pyrimidine nucleosides” (J Med Chem, 1991).

Key:
L1210 [1] = experiment: The concentration required to produce a 50% reduction in the rate of cell proliferation in murine leukemia L1210 cells; NA=no cytotoxicity at 160 uM; assay type: functional, cell-based, Mus musculus
Method in brief: (§1)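 Highest concentration tested was 160 μM. IC50 is the concentration giving a 50% inhibition of clone formation (H-Ep-2) or a 50% reduction in the rate of cell proliferation (L1210).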

HEp-2 [2] = experiment: The concentration required to produce a 50% inhibition of clone formation in human epidermoid carcinoma H-Ep-2 cells; NA=no cytotoxicity at 160 uM; assay type: functional, cell-based; method in brief: as §1
HEp-2 [3] = experiment: The concentration required to produce a 50% inhibition of clone formation in human epidermoid carcinoma H-Ep-2 cells; assay type: functional, cell-based
L1210 [4] = experiment: The concentration required to produce a 50% reduction in the rate of cell proliferation in murine leukemia L1210 cells; assay type: functional, cell-based; conditions: Mus musculus
CCRF-CEM = experiment: The concentration required to inhibit cell growth to 50% of untreated controls in human T-cell leukemia CCRF-CEM cells; assay type: functional, cell-based

Compound	IC50 (L1210 [1])	IC50 (HEp-2 [2])	IC50 (HEp-2 [3]) [µM]	IC50 (L1210 [4]) [µM]	IC50 (CCRF-CEM) [µM]
O=c1ccn(C2CC(O)C(CO)S2)c(=O)[nH]1 (stereo not given)	Not Active	Not Active			
Cc1cn([C@@H]2C[C@H](O)[C@@H](CO)S2)c(=O)[nH]c1=O			25	66	
Nc1ccn(C2C[C@H](O)[C@@H](CO)S2)c(=O)n1 (stereo not given in full)			< 0.2	1	3.5
O=c1ccn([C@H]2C[C@H](O)[C@@H](CO)S2)c(=O)[nH]1			2.1	2.7	4
Cc1cn([C@H]2C[C@H](O)[C@@H](CO)S2)c(=O)[nH]c1=O [4'-THIOTHYMIDINE]			0.14	0.12	0.67
Nc1ccn([C@H]2C[C@H](O)[C@@H](CO)S2)c(=O)n1 [4'-THIO-2'-DEOXYCYTIDINE]			< 0.2	1.2	
